Assay results from ChEMBL document CHEMBL1149615, “Design, synthesis, and biological evaluation of LNA nucleosides as adenosine A3 receptor ligands” (Bioorg Med Chem, 2007).

Columns and labels:
Assay type in all cases: functional
Adenosine receptor A3 [1] = biological target: T1, Adenosine receptor A3 (Homo sapiens, UniProt P0DMS8); assay: Agonist activity at human adenosine A3 receptor after 15 to 30 mins
T1 sequence (P0DMS8 whole entry): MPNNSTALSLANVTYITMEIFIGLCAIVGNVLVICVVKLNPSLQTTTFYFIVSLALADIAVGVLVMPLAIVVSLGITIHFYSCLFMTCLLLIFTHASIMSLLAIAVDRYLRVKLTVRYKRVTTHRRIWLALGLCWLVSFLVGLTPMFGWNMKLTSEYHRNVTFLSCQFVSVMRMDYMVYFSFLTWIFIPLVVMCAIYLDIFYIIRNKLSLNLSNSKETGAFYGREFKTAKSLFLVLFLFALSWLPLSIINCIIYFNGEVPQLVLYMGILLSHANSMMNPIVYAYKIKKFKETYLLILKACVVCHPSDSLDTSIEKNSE
Procedure, shortened: (§1)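 AequoScreen cells expressing recombinant human A3 receptor and Gα16 were cultured at least one week, harvested with PBS-EDTA, and loaded overnight at room temperature with coelenterazine H in DMEM-F12 with 0.1% BSA. Cells were injected onto compound and aequorin luminescence was read. Duplicates at 100 µM–0.01 nM (eight concentrations) were normalised to saturating (EC100) IB-MECA to give EC50.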

[2] = biological target: T2, Adenosine receptor A3 (Homo sapiens) (UniProt P0DMS8); assay: (§2) Antagonist activity at human adenosine A3 receptor after 15 to 30 mins
T2 sequence (whole entry): T1 sequence (P0DMS8 whole entry)

Adenosine receptor A3 [3] = biological target: T1, Adenosine receptor A3; assay: as §2
Adenosine receptor A1 [4] = biological target: T3, Adenosine receptor A1 (Homo sapiens, UniProt P30542); assay: Antagonist activity at human adenosine A1 receptor
T3 sequence (P30542 whole entry): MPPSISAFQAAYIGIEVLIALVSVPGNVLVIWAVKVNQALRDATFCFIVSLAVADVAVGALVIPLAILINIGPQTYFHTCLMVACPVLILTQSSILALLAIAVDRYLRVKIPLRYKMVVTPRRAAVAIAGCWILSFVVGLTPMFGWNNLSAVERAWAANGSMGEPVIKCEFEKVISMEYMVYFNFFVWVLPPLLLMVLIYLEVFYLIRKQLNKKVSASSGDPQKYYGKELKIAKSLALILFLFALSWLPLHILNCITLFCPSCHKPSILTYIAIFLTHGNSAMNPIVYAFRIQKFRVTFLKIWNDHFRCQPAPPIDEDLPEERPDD
Procedure, shortened: (§3)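 Clones coexpressing mitochondrial apoaequorin and Gα16 were collected in PBS with 5 mM EDTA. They were loaded with 5 µM coelenterazine H for 4 h at room temperature, washed, and mixed with compound, and aequorin light was recorded for 30 s. Duplicates at eight concentrations from 3000 to 1 nM were fitted by sigmoidal nonlinear regression and expressed as percent of agonist response.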

Adenosine receptor A1 [5] = biological target: T3, Adenosine receptor A1; assay: Agonist activity at human adenosine A1 receptor; procedure, shortened: as §3
[6] = biological target: T2, Adenosine receptor A3 (Homo sapiens); assay: Agonist activity at human adenosine A3 receptor after 15 to 30 mins relative to IB-MECA; procedure, shortened: as §1

| Compound | EC50 (Adenosine receptor A3 [1]) | Imax [2] | IC50 (Adenosine receptor A3 [3]) | IC50 (Adenosine receptor A1 [4]) | EC50 (Adenosine receptor A1 [5]) | Emax [6] |
| --- | --- | --- | --- | --- | --- | --- |
| CO[C@@H]1[C@H](O)[C@@H](CO)O[C@H]1n1cnc2c(N)ncnc21 | > 100 µM | 100% | 0.015 µM | > 3 µM | > 3 µM |  |
| Nc1ncnc2c1ncn2[C@@H]1O[C@@]2(CO)CN[C@@H]1[C@@H]2O | > 100 µM |  | > 100 µM |  |  |  |
| CO[C@@H]1[C@H](O)[C@@H](CO)O[C@H]1n1cnc2c(NCc3cccc(I)c3)ncnc21 | > 100 µM | 100% | 0.0017 µM | > 3 µM | > 3 µM |  |
| Nc1ncnc2c1ncn2[C@@H]1O[C@@]2(CO)CO[C@@H]1[C@@H]2O | > 100 µM |  | > 100 µM |  |  |  |
| CNC(=O)[C@H]1O[C@@H](n2cnc3c(NCc4cccc(I)c4)ncnc32)[C@H](OC)[C@@H]1O | 0.0019 µM |  |  | > 3 µM | > 3 µM | 100% |
| OC[C@@]12CO[C@@H]([C@H](n3cnc4c(NCc5cccc(I)c5)ncnc43)O1)[C@@H]2O | > 100 µM | 100% | 0.15 µM |  |  |  |
| CNC(=O)[C@@]12CO[C@@H]([C@H](n3cnc4c(N)ncnc43)O1)[C@@H]2O | > 100 µM |  | > 100 µM |  |  |  |
| CNC(=O)[C@H]1O[C@@H](n2cnc3c(N)ncnc32)[C@H](OC)[C@@H]1O | 0.453 µM |  |  |  |  | 100% |
| CNC(=O)[C@@]12CN[C@@H]([C@H](n3cnc4c(N)ncnc43)O1)[C@@H]2O | > 100 µM | 100% | 0.17 µM |  |  |  |
| CNC(=O)[C@@]12CO[C@@H]([C@H](n3cnc4c(NCc5cccc(I)c5)ncnc43)O1)[C@@H]2O | > 100 µM |  | > 100 µM |  |  |  |
| CNC(=O)[C@@]12CN[C@@H]([C@H](n3cnc4c(NCc5cccc(I)c5)ncnc43)O1)[C@@H]2O | > 100 µM | 100% |  | > 3 µM | > 3 µM |  |
| OC[C@@]12CN[C@@H]([C@H](n3cnc4c(NCc5cccc(I)c5)ncnc43)O1)[C@@H]2O | > 100 µM | 100% | 0.0082 µM | > 3 µM | > 3 µM |  |
